According to ChEMBL document CHEMBL1926565, “Synthesis, antiproliferative activities and telomerase inhibition evaluation of novel asymmetrical 1,2-disubstituted amidoanthraquinone derivatives” (Eur J Med Chem, 2012):

Assays:
Format in all cases: functional
HL-60(TB) = test: Anticancer activity against human HL-60(TB) cells
Procedure, shortened: (§1)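 Tested by the NCI in its 60-human-tumour-cell-line panel. Dose-response curves were run, and GI₅₀ (50% growth inhibition), TGI (total growth inhibition) and LC₅₀ (50% cell killing) were read as interpolated concentrations where the curves cross those levels.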

SR = test: Anticancer activity against human SR cells
Procedure, shortened: (§2)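 NCI 60-human-tumour-cell-line panel. Selected analogues were first run at one dose, then some were carried into multi-dose testing. GI50 (50% growth inhibition), TGI (total growth inhibition) and LC50 (50% cell kill) were read as values interpolated where the dose–response curves cross these levels.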

UACC-62 = test: Anticancer activity against human UACC62 cells; settings: for CC50: read-out: LC50 (the source's name)
KM12 = test: Anticancer activity against human KM12 cells; procedure, shortened: as §2
A549 = test: Anticancer activity against human A549 cells; settings: for CC50: read-out: LC50 (the source's name); procedure, shortened: as §2
SK-MEL-2 = test: Anticancer activity against human SK-MEL-2 cells; settings: for CC50: read-out: LC50 (the source's name); procedure, shortened: as §2
HCT-116 = test: Anticancer activity against human HCT116 cells; settings: for CC50: read-out: LC50 (the source's name); procedure, shortened: as §2
NCI-H23 = test: Anticancer activity against human NCI-H23 cells; procedure, shortened: as §2
MOLT-4 = test: Anticancer activity against human MOLT4 cells; procedure, shortened: as §2
HT-29 = test: Anticancer activity against human HT-29 cells; settings: for CC50: read-out: LC50 (the source's name); procedure, shortened: as §2
HCT-15 = test: Anticancer activity against human HCT15 cells; procedure, shortened: as §2
NCI-H226 = test: Anticancer activity against human NCI-H226 cells; settings: for CC50: read-out: LC50 (the source's name); procedure, shortened: as §2
HOP-92 = test: Anticancer activity against human HOP92 cells; procedure, shortened: as §2
NCI/ADR-RES = test: Anticancer activity against human NCI/ADR-RES cells; settings: for CC50: read-out: LC50 (the source's name); procedure, shortened: as §2
MCF7 = test: Anticancer activity against human MCF7 cells; settings: for CC50: read-out: LC50 (the source's name); procedure, shortened: as §2
SK-MEL-5 = test: Anticancer activity against human SK-MEL-5 cells; settings: for CC50: read-out: LC50 (the source's name); procedure, shortened: as §2
OVCAR-8 = test: Anticancer activity against human OVCAR8 cells; settings: for CC50: read-out: LC50 (the source's name); procedure, shortened: as §2
DU-145 = test: Anticancer activity against human DU145 cells; settings: for CC50: read-out: LC50 (the source's name); procedure, shortened: as §2
[1] = Anticancer activity against human Hs 578T cells; settings: for CC50: read-out: LC50 (the source's name); procedure, shortened: as §2
786-0 = test: Anticancer activity against human 786-0 cells; settings: for CC50: read-out: LC50 (the source's name); procedure, shortened: as §2
RPMI-8226 [2] = test: Anticancer activity against human RPMI8226 cells; procedure, shortened: as §2
SF-539 = test: Anticancer activity against human SF539 cells; settings: read-out: LC50 (the source's name); procedure, shortened: as §2
COLO 205 = test: Anticancer activity against human COLO205 cells; procedure, shortened: as §2
Malme-3M = test: Anticancer activity against human MALME-3M cells; settings: for CC50: read-out: LC50 (the source's name); procedure, shortened: as §1
M14 = test: Anticancer activity against human M14 cells; procedure, shortened: as §2
NCI-H522 = test: Anticancer activity against human NCI-H522 cells; procedure, shortened: as §2
T47D = test: Anticancer activity against human T47D cells; settings: for CC50: read-out: LC50 (the source's name)
CCRF-CEM = test: Anticancer activity against human CCRF-CEM cells; procedure, shortened: as §2
SF-268 = test: Anticancer activity against human SF268 cells; settings: for CC50: read-out: LC50 (the source's name); procedure, shortened: as §2
SNB-75 = test: Anticancer activity against human SNB75 cells; settings: for CC50: read-out: LC50 (the source's name); procedure, shortened: as §2
RPMI-8226 [3] = test: Cytotoxicity against human RPMI8226 cells assessed as cellular growth at 10 uM
Procedure, shortened: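 Single-dose screen run by the NCI across its 60-human-tumour-cell-line panel; growth recorded for each cell line.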

[4] = read-out: LC50 (the source's name)

Cc1ccc(C(=O)Nc2c(NC(=O)CCl)ccc3c2C(=O)c2ccccc2C3=O)cc1
GI50 (HL-60(TB)): 6.14 µM | TGI (HL-60(TB)): 24.6 µM | CC50 (HL-60(TB); [4]): > 50 µM | GI50 (SR): 1.59 µM | LC50 (SR): > 50 µM | TGI (SR): > 50 µM | GI50 (UACC-62): 9.92 µM | TGI (UACC-62): 17.9 µM | CC50 (UACC-62): 32.2 µM | GI50 (KM12): 5.56 µM | LC50 (KM12): 28.3 µM | TGI (KM12): 12.6 µM | GI50 (A549): 12.3 µM | TGI (A549): 29.2 µM | CC50 (A549): > 50 µM | GI50 (SK-MEL-2): 1.34 µM | TGI (SK-MEL-2): 4.4 µM | CC50 (SK-MEL-2): > 50 µM | GI50 (HCT-116): 1.05 µM | TGI (HCT-116): 2.46 µM | CC50 (HCT-116): 9.32 µM | GI50 (NCI-H23): 1.78 µM | LC50 (50% cell kill) (NCI-H23): 31.4 µM | TGI (NCI-H23): 8.28 µM | GI50 (MOLT-4): 2.29 µM | TGI (MOLT-4): 2.95 µM | CC50 (MOLT-4; [4]): > 50 µM | CC50 (HT-29): > 50 µM | LC50 (HCT-15): 28.4 µM | GI50 (NCI-H226): 8.81 µM | TGI (NCI-H226): 20.8 µM | CC50 (NCI-H226): 49.1 µM | GI50 (HOP-92): 9.73 µM | LC50 (concentration giving 50% cell kill) (HOP-92): > 50 µM | TGI (HOP-92): 31.7 µM | GI50 (NCI/ADR-RES): 9.46 µM | TGI (NCI/ADR-RES): 30.7 µM | CC50 (NCI/ADR-RES): > 50 µM | GI50 (MCF7): 1.12 µM | TGI (MCF7): 4.95 µM | CC50 (MCF7): > 50 µM | GI50 (SK-MEL-5): 0.83 µM | TGI (SK-MEL-5): 1.53 µM | CC50 (SK-MEL-5): 2.83 µM | GI50 (OVCAR-8): 3.32 µM | TGI (OVCAR-8): 28.5 µM | CC50 (OVCAR-8): > 50 µM | GI50 (DU-145): 2.69 µM | TGI (DU-145): 9.07 µM | CC50 (DU-145): 23 µM | GI50 [1]: 1.64 µM | TGI [1]: 9.12 µM | CC50 [1]: > 50 µM | GI50 (786-0): 9.48 µM | TGI (786-0): 17.2 µM | CC50 (786-0): 31.2 µM | GI50 (RPMI-8226 [2]): 1.35 µM | LC50 (50% cell kill) (RPMI-8226 [2]): > 50 µM | TGI (RPMI-8226 [2]): > 50 µM | CC50 (SF-539): 25.1 µM | GI50 (COLO 205): 2.95 µM | LC50 (COLO 205): 23.7 µM | TGI (COLO 205): 9.65 µM | GI50 (Malme-3M): 5.89 µM | TGI (Malme-3M): 15.6 µM | CC50 (Malme-3M): 41.1 µM | GI50 (M14): 4.72 µM | TGI (M14): 12.4 µM | CC50 (M14; [4]): 31.4 µM | GI50 (NCI-H522): 0.88 µM | TGI (NCI-H522): 2.03 µM | GI50 (T47D): 1.19 µM | TGI (T47D): 4.04 µM | CC50 (T47D): 46.3 µM | GI50 (CCRF-CEM): 2.54 µM | TGI (CCRF-CEM): > 50 µM | CC50 (CCRF-CEM; [4]): > 50 µM | CC50 (SF-268): > 50 µM | CC50 (SNB-75): 30.5 µM

Cc1ccc(C(=O)Nc2ccc3c(c2NC(=O)c2ccc(C)cc2)C(=O)c2ccccc2C3=O)cc1
Activity (RPMI-8226 [3]): 101.77%

Cc1ccc(C(=O)Nc2c(NC(=O)CN3CCN(C)CC3)ccc3c2C(=O)c2ccccc2C3=O)cc1
LC50 (SR): > 100 µM | TGI (SR): 4.65 µM | GI50 (UACC-62): 2.52 µM | CC50 (UACC-62): > 100 µM | LC50 (KM12): > 100 µM | TGI (KM12): > 100 µM | TGI (A549): > 100 µM | CC50 (A549): > 100 µM | GI50 (SK-MEL-2): > 100 µM | TGI (SK-MEL-2): > 100 µM | CC50 (SK-MEL-2): > 100 µM | GI50 (HCT-116): 3.08 µM | TGI (HCT-116): > 100 µM | CC50 (HCT-116): > 100 µM | GI50 (NCI-H23): > 100 µM | LC50 (50% cell kill) (NCI-H23): > 100 µM | TGI (NCI-H23): > 100 µM | GI50 (HT-29): 3.09 µM | TGI (HT-29): > 100 µM | CC50 (HT-29): > 100 µM | GI50 (HCT-15): 3.36 µM | LC50 (HCT-15): > 100 µM | TGI (HCT-15): > 100 µM | GI50 (NCI-H226): > 100 µM | TGI (NCI-H226): > 100 µM | CC50 (NCI-H226): > 100 µM | GI50 (HOP-92): 0.87 µM | LC50 (concentration giving 50% cell kill) (HOP-92): > 100 µM | TGI (HOP-92): 9.19 µM | TGI (NCI/ADR-RES): > 100 µM | CC50 (NCI/ADR-RES): > 100 µM | GI50 (MCF7): 3.13 µM | TGI (MCF7): > 100 µM | CC50 (MCF7): > 100 µM | GI50 (SK-MEL-5): 1.94 µM | CC50 (SK-MEL-5): > 100 µM | GI50 (OVCAR-8): > 100 µM | TGI (OVCAR-8): > 100 µM | CC50 (OVCAR-8): > 100 µM | GI50 (DU-145): > 100 µM | TGI (DU-145): > 100 µM | CC50 (DU-145): > 100 µM | GI50 [1]: > 100 µM | TGI [1]: > 100 µM | CC50 [1]: > 100 µM | GI50 (786-0): 5.61 µM | TGI (786-0): > 100 µM | CC50 (786-0): > 100 µM | GI50 (RPMI-8226 [2]): 3.25 µM | LC50 (50% cell kill) (RPMI-8226 [2]): > 100 µM | TGI (RPMI-8226 [2]): > 100 µM | GI50 (COLO 205): 2.22 µM | LC50 (COLO 205): > 100 µM | TGI (COLO 205): 4.08 µM | CC50 (Malme-3M): > 100 µM | GI50 (M14): 2.22 µM | TGI (M14): 4.65 µM | TGI (NCI-H522): > 100 µM | CC50 (NCI-H522; [4]): > 100 µM | GI50 (T47D): 2.62 µM | CC50 (T47D): > 100 µM | TGI (SF-268): > 100 µM | CC50 (SF-268): > 100 µM | GI50 (SNB-75): > 100 µM | TGI (SNB-75): > 100 µM | CC50 (SNB-75): > 100 µM
